Results as given in ChEMBL document CHEMBL4425193 (Bioorg Med Chem, 2016).
Active and inactive are the calls of the source. The rule behind the calls is not given here. Positions of bridges follow the written chain, without caps; N, C: chain ends. Non-standard residues stand in square brackets, D forms with d. Residues, ends and D or L forms follow the SMILES beside them. Chains are numbered I, II in the order given. ξ: configuration not given here. Gly(N-piperonyl) = O=C(O)CNCc1ccc2c(c1)OCO2; N(4-MeOBn)Gly = COc1ccc(CNCC(=O)O)cc1; Nrpe = C[C@@H](NCC(=O)O)c1ccccc1; Nlys = NCCCCNCC(=O)O; ξK = NCCCCC(N)C(=O)O

Legend:
HCC4017 [1] = assay: Cytotoxicity against human HCC4017 cells at 0.1 to 100 uM after 1 day by MTS assay; type: functional, cell-based
Outline: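 HCC4017 lung cancer cells were seeded in clear-bottom 96-well plates. On day 2 they were exposed to compound in RPMI with 10% FBS containing 3% BSA, at eight graded concentrations from 0.1 μM to 100 μM, each in triplicate. On day 3 MTS reagent was added and absorbance was read at 490 nm.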

[2] = Displacement of FITC-labeled PPS1D1 from lipid phosphatidylserine assessed as remaining fluorescence at 1 uM incubated for 1 hr by ELISA-like competitive binding assay
Outline: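 Lipid PS in hexane (10 μg/ml) was coated into wells and dried at room temperature. Wells were blocked with 1% BSA/PBS for 1 h, then saturated with 200 nM FITC-PPS1D1 in blocking buffer for 1 h at room temperature and washed. Competitor at 1 μM was added for 1 h. After PBS washes, remaining fluorescence was read at 520 nm.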

HCC4017 [3] = assay: Cytotoxicity against human HCC4017 cells at 30 uM after 1 day by MTS assay
HCC4017 [4] = assay: Cytotoxicity against human HCC4017 cells at 30 uM after 1 day by MTS assay; type: functional, cell-based
Outline: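 HCC4017 cells were plated in 96-well format. On the second day compound was added in RPMI/10% FBS with 3% BSA, and each concentration was run in triplicate. MTS reagent was added on day 3 and absorbance was read at 490 nm. The absorbance values at the 30 μM treatment were taken for this readout.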

NCI-H460 = assay: Cytotoxicity against human H460 cells after 1 day by MTS assay; type: functional, cell-based; details: NCI-H460, 24 h
HCC4017 [5] = assay: Cytotoxicity against human HCC4017 cells after 1 day by MTS assay; type: functional, cell-based; details: HCC4017, 24 h

inhibition [2] | SMILES | Activity (HCC4017 [1]) | Activity (HCC4017 [3]) | Activity (HCC4017 [4]) | IC50 (NCI-H460) | IC50 (HCC4017 [5])
inactive | COc1ccc(CN(CC(=O)N(CCCCN)CC(=O)N[C@@H](CCCCN)C(=O)N[C@H](CCCCN)C(=O)N[C@@H](CCSC)C(=O)NCCCCC(NC(=O)[C@H](CCSC)NC(=O)[C@@H](CCCCN)NC(=O)[C@H](CCCCN)NC(=O)CN(CCCCN)C(=O)CN(Cc2ccc(OC)cc2)C(=O)CN(C(=O)CNCc2ccc3c(c2)OCO3)[C@H](C)c2ccccc2)C(N)=O)C(=O)CN(C(=O)CNCc2ccc3c(c2)OCO3)[C@H](C)c2ccccc2)cc1 (stereo partly drawn) | inactive | – | – | – | –
inactive | COc1ccc(CNCC(=O)N(CCCCN)CC(=O)N[C@@H](CCCCN)C(=O)N[C@H](CCCCN)C(=O)N[C@@H](CCSC)C(=O)NCCCCC(NC(=O)[C@H](CCSC)NC(=O)[C@@H](CCCCN)NC(=O)[C@H](CCCCN)NC(=O)CN(CCCCN)C(=O)CNCc2ccc(OC)cc2)C(N)=O)cc1 (stereo partly drawn) | inactive | – | – | – | –
inactive | COc1ccc(CN(CC(=O)N(CCCCN)CC(=O)N[C@@H](CCCCN)C(=O)N[C@H](CCCCN)C(=O)N[C@@H](CCSC)C(=O)NCCCCC(NC(=O)[C@H](CCSC)NC(=O)[C@@H](CCCCN)NC(=O)[C@H](CCCCN)NC(=O)CN(CCCCN)C(=O)CN(Cc2ccc(OC)cc2)C(=O)CN(C)C(=O)CN(Cc2ccc3c(c2)OCO3)C(=O)CN[C@H](C)c2ccccc2)C(N)=O)C(=O)CN(C)C(=O)CN(Cc2ccc3c(c2)OCO3)C(=O)CN[C@H](C)c2ccccc2)cc1 (stereo partly drawn) | – | inactive | inactive | – | –
inactive | COc1ccc(CN(CC(=O)N(CCCCN)CC(=O)N[C@@H](CCCCN)C(=O)N[C@@H](C)C(=O)N[C@@H](CCSC)C(=O)NCCCCC(NC(=O)[C@H](CCSC)NC(=O)[C@H](C)NC(=O)[C@H](CCCCN)NC(=O)CN(CCCCN)C(=O)CN(Cc2ccc(OC)cc2)C(=O)CN(C(=O)CN(Cc2ccc3c(c2)OCO3)C(=O)CN[C@H](C)c2ccccc2)[C@H](C)c2ccccc2)C(N)=O)C(=O)CN(C(=O)CN(Cc2ccc3c(c2)OCO3)C(=O)CN[C@H](C)c2ccccc2)[C@H](C)c2ccccc2)cc1 (stereo partly drawn) (I: H-[Nrpe][Gly(N-piperonyl)][Nrpe][N(4-MeOBn)Gly][Nlys]KAM[ξK]-NH2 / II: H-[Nrpe][Gly(N-piperonyl)][Nrpe][N(4-MeOBn)Gly][Nlys]KAM; amide I:9-II:C) | – | inactive | inactive | – | –
inactive | CSCC[C@H](NC(=O)[C@@H](CCCCN)NC(=O)[C@H](CCCCN)NC(=O)CN(CCCCN)C(=O)CN(C)C(=O)CN(C(=O)CN(Cc1ccc2c(c1)OCO2)C(=O)CN[C@H](C)c1ccccc1)[C@H](C)c1ccccc1)C(=O)NCCCCC(NC(=O)[C@H](CCSC)NC(=O)[C@@H](CCCCN)NC(=O)[C@H](CCCCN)NC(=O)CN(CCCCN)C(=O)CN(C)C(=O)CN(C(=O)CN(Cc1ccc2c(c1)OCO2)C(=O)CN[C@H](C)c1ccccc1)[C@H](C)c1ccccc1)C(N)=O (stereo partly drawn) | – | inactive | inactive | – | –
Active | COc1ccc(CN(CC(=O)N(CCCCN)CC(=O)N[C@@H](CCCCN)C(=O)N[C@H](CCCCN)C(=O)N[C@@H](CCSC)C(=O)NCCCCC(NC(=O)[C@H](CCSC)NC(=O)[C@@H](CCCCN)NC(=O)[C@H](CCCCN)NC(=O)CN(CCCCN)C(=O)CN(Cc2ccc(OC)cc2)C(=O)CN(C(=O)CN(Cc2ccc3c(c2)OCO3)C(=O)CN[C@H](C)c2ccccc2)[C@H](C)c2ccccc2)C(N)=O)C(=O)CN(C(=O)CN(Cc2ccc3c(c2)OCO3)C(=O)CN[C@H](C)c2ccccc2)[C@H](C)c2ccccc2)cc1 (stereo partly drawn) | Active | Active | Active | 5 to 10 µM | 5 to 10 µM
inactive | CSCC[C@H](NC(=O)[C@@H](CCCCN)NC(=O)[C@H](CCCCN)NC(=O)CNCCCCN)C(=O)NCCCCC(NC(=O)[C@H](CCSC)NC(=O)[C@@H](CCCCN)NC(=O)[C@H](CCCCN)NC(=O)CNCCCCN)C(N)=O (stereo partly drawn) | inactive | – | – | – | –

Further lines, the compound ahead of its results:

SMILES | inhibition [2] | Activity (HCC4017 [1]) | Activity (HCC4017 [3]) | Activity (HCC4017 [4]) | IC50 (NCI-H460) | IC50 (HCC4017 [5])
COCCN(CC(=O)N[C@@H](CCCCN)C(=O)N[C@H](CCCCN)C(=O)N[C@@H](CCSC)C(=O)NCCCCC(NC(=O)[C@H](CCSC)NC(=O)[C@@H](CCCCN)NC(=O)[C@H](CCCCN)NC(=O)CN(CCOC)C(=O)CN(Cc1ccc(OC)cc1)C(=O)CN(C(=O)CN(Cc1ccc2c(c1)OCO2)C(=O)CN[C@H](C)c1ccccc1)[C@H](C)c1ccccc1)C(N)=O)C(=O)CN(Cc1ccc(OC)cc1)C(=O)CN(C(=O)CN(Cc1ccc2c(c1)OCO2)C(=O)CN[C@H](C)c1ccccc1)[C@H](C)c1ccccc1 (stereo partly drawn) | – | Active | – | – | – | –
C=CCNCC(=O)N(CCOC)CC(=O)N(CC=C)CC(=O)N(CCOC)CC(=O)N(CC=C)CC(=O)NCC(=O)N[C@H](CCCCN)C(=O)N[C@@H](CCSC)C(=O)NCCCCC(NC(=O)[C@H](CCSC)NC(=O)[C@@H](CCCCN)NC(=O)CNC(=O)CN(CC=C)C(=O)CN(CCOC)C(=O)CN(CC=C)C(=O)CN(CCOC)C(=O)CNCC=C)C(N)=O (stereo partly drawn) | inactive | inactive | inactive | inactive | – | –
C=CCN(CC(=O)N[C@@H](CCCCN)C(=O)N[C@H](CCCCN)C(=O)N[C@@H](CCSC)C(=O)NCCCCC(NC(=O)[C@H](CCSC)NC(=O)[C@@H](CCCCN)NC(=O)[C@H](CCCCN)NC(=O)CN(CC=C)C(=O)CN(Cc1ccc(OC)cc1)C(=O)CN(C(=O)CN(Cc1ccc2c(c1)OCO2)C(=O)CN[C@H](C)c1ccccc1)[C@H](C)c1ccccc1)C(N)=O)C(=O)CN(Cc1ccc(OC)cc1)C(=O)CN(C(=O)CN(Cc1ccc2c(c1)OCO2)C(=O)CN[C@H](C)c1ccccc1)[C@H](C)c1ccccc1 (stereo partly drawn) | – | Active | – | – | – | –
COc1ccc(CN(CC(=O)N(CCCCN)CC(=O)N[C@@H](CCCCN)C(=O)N[C@H](CCCCN)C(=O)N[C@@H](CCSC)C(=O)NCCCCC(NC(=O)[C@H](CCSC)NC(=O)[C@@H](CCCCN)NC(=O)[C@H](CCCCN)NC(=O)CN(CCCCN)C(=O)CN(Cc2ccc(OC)cc2)C(=O)CN[C@H](C)c2ccccc2)C(N)=O)C(=O)CN[C@H](C)c2ccccc2)cc1 (stereo partly drawn) | inactive | inactive | – | – | – | –
CSCC[C@H](NC(=O)[C@@H](CCCCN)NC(=O)[C@@H](N)CCCCN)C(=O)NCCCCC(NC(=O)[C@H](CCSC)NC(=O)[C@@H](CCCCN)NC(=O)[C@@H](N)CCCCN)C(N)=O (stereo partly drawn) | inactive | inactive | – | – | – | –
COc1ccc(CN(CC(=O)N(CCCCN)CC(=O)N[C@@H](CCCCN)C(=O)N[C@H](CCCCN)C(=O)N[C@@H](C)C(=O)NCCCCC(NC(=O)[C@H](C)NC(=O)[C@@H](CCCCN)NC(=O)[C@H](CCCCN)NC(=O)CN(CCCCN)C(=O)CN(Cc2ccc(OC)cc2)C(=O)CN(C(=O)CN(Cc2ccc3c(c2)OCO3)C(=O)CN[C@H](C)c2ccccc2)[C@H](C)c2ccccc2)C(N)=O)C(=O)CN(C(=O)CN(Cc2ccc3c(c2)OCO3)C(=O)CN[C@H](C)c2ccccc2)[C@H](C)c2ccccc2)cc1 (stereo partly drawn) | – | – | Active | Active | – | –
